Unmarked numbers belong to inactive results. Records with an inconclusive call do not appear. The source made the active and inactive calls.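 Rule for the calls, unless noted: active = inhibition over a set limit, the all-compound mean plus 3 SD, in both replicate runs; inconclusive = over that limit in just one replicate run; inactive = at or under that limit in both runs.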

Assay [1] in a line: S. cerevisiae growth inhibition in permissive medium (OD615), pilot counter-assay for S. cerevisiae lifespan shortening project, permissive growth control (AID 705;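 active = growth inhibition above 25% in both replicates, a cutoff set 3 SD above the mean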). The conditions noted are these: OD615, 24 h, at 10 µM, active compounds read high. The gist of the method: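 assay system = Saccharomyces cerevisiae strain carrying genetically modified DeaD replicative-lifespan system | medium = SC raffinose/galactose permissive medium | dosing = 10 µM single dose, 0.25% DMSO | schedule = 24 h compound exposure at 30 °C after 4 h pre-growth | measured by = OD at 615 nm | read-out basis = growth inhibition from lowered OD615 after 24 h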

Assay [2] in a line: S. cerevisiae growth inhibition in restrictive medium, OD615, pilot screen, restrictive growth control, yeast lifespan reduction project (AID 706;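 active = growth inhibition above a set limit, 3 SD over mean compound inhibition, in both replicates, cut at about 43% in these data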;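 note: modified DeaD lifespan yeast strain shifted to restrictive glucose medium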). The conditions noted are these: OD615, 48 h, at 10 µM, active compounds read high. Summed up:
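Buffer or medium: CSMM-D glucose medium. Material: genetically modified Saccharomyces cerevisiae, DeaD replicative lifespan assay strain. Times: 48 h compound exposure at 30 °C. Measured by: optical density at 615 nm.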

The nature of assay [3]: doxorubicin toxicity protection in MRP-1 cells – H69AR cells, CellTiter-Glo, duplicate, MRP-1 activator project, pilot screen (AID 807;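 active = viability increase at or above a cutoff of the median across tested compounds plus 3 SD, cut at about 8.5% in these data, passing the limit was not always enough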;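 note: compound pretreatment 18-22 h then 72 h combined with doxorubicin; 0% = doxorubicin alone and 100% = vehicle without doxorubicin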). To be noted: H69AR viability with doxorubicin, CellTiter-Glo luminescence; at 10 µM; active compounds read high.
The nature of assay [4]: viability of HCT116 without oncogenic beta-catenin – human colon tumor cells, pilot screen (AID 823;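 active = cell viability at or below a set limit in both duplicate runs, the limit being the all-compound median minus 4 SD, cut at about 23% in these data, passing the limit was not always enough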;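 note: 0% = wells killed by 20 µM Hyamine and 100% = untreated DMSO cell wells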). To be noted: HCT116 beta-catenin knockout viability, CellTiter-Glo, 60 h; at 10 µM; active compounds read low. Background: In ATP-based viability assays light output follows the ATP content of the culture.
The nature of assay [5]: viability of PTEN-null HCT116 cells – cell-based, HCT116 clonal line, CellTiter-Glo, pilot screen (AID 824;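 active = viability at or below 27.92% in each of two runs, the all-compound median minus 4 SD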;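 note: 0% = 20 µM Hyamine control and 100% = vehicle cell control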). The conditions noted are these: HCT116 PTEN-deleted viability, 60 h, at 10 µM, active compounds read low.
Assay [6] is described as follows: RAM pathway blockade in budding yeast – dse1pr::URA3 reporter, 5-FOA selection, pilot screen (AID 869).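 Note: 0% = DMSO wells with no growth and 100% = 10 µM 1-NA-PP1 with full growth; RAM network block rescues cells from 5-FOA so hits raise OD615 growth.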 The conditions noted are these: S. cerevisiae dse1pr::URA3 5-FOA growth, OD615, 2 d; at 10 µM; active compounds read high; strain carries analog-sensitive mutant Cbk1 kinase.
A short description of assay [7]: RAM signaling pathway blockade in yeast – S. cerevisiae, Pdr1DBD-CYC8 efflux-inhibited sensitized strain, primary screen (AID 1298;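 active = RAM network inhibition above 8.4% in each of two replicates, 3 SD over the compound average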;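 note: 0% = DMSO untreated cells without growth and 100% = 10 µM 1-NA-PP1 full growth; higher means more yeast growth rescued from 5-FOA killing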). To be noted: S. cerevisiae cbk1-as DSE1-URA3 strain, 5-FOA growth OD615, 2 d; at 50 µM; active compounds read high.

Consider `COc1cccc(C(=O)Nc2nnc(-c3cccs3)o2)c1`, for which the growth inhibition in assay [1] is -16.4%; in assay [2], -17%. In assay [3], the viability increase is -4.26%. Besides, the values for the viability in assay [4] and in assay [5] were 44.8% and 56.3%, respectively. Also, the inhibition (commonly the relative decrease from the control value, in per cent) in assay [6] is 0.07%. For the same compound, the RAM network inhibition in assay [7] was 0.16%.

Take `CCOc1ccc(C2C(C(=O)Nc3ccc(F)cc3)=C(C)Nc3nc(CCCO)nn32)cc1` (stereo not drawn): the values for the growth inhibition in assay [1] and in assay [2] were -12.5% and 12.8%, respectively. Moreover, the viability increase in assay [3] was -0.6%. Moreover, the figures for the viability in assay [4] and in assay [5] were 96.6% and 91.5%, respectively. The inhibition in assay [6] is 0.87%. Besides, in assay [7], the RAM network inhibition is 1.21%.

With `Nc1c(S(=O)(=O)c2ccccc2)c2nc3ccccc3nc2n1Cc1ccco1`, the growth inhibition in assay [1] is -25.5%; in assay [2], -16.2%. For the same compound, in assay [3], the viability increase is -3.97%. The viability (commonly a read-out of living cells in per cent, often relative to untreated cells) in assay [4] is 78.8%; in assay [5], 73.8%. For the same compound, the inhibition in assay [6] is 2.83%. The RAM network inhibition in assay [7] was 7.51%.

For `CC1CSc2nnc(CCc3ccccc3)n21` (stereo not drawn), the growth inhibition in assay [1] was 2.06%; in assay [2], -7.96%. Besides, the viability increase in assay [3] is -2.61%. Further, the viability in assay [4] was 107%; in assay [5], 89.2%. Also, the inhibition in assay [6] was 0.37%. Further, the RAM network inhibition in assay [7] is -0.11%.

In the case of `CCCOc1ccc(S(=O)(=O)NCc2ccc(OC)cc2)cc1`, the growth inhibition is -0.685% in assay [1] and -1.88% in assay [2]. In assay [3], the viability increase was -1.41%. In addition, the viability in assay [4] and in assay [5] was 103% throughout. Moreover, in assay [6], the inhibition is 0.925%. Moreover, in assay [7], the RAM network inhibition is 7.26%.

For the compound `CCCC(=O)NCCCc1nc2ccccc2n1C`, the growth inhibition in assay [1] is -3.69%; in assay [2] it was -0.54%. Further, the viability increase in assay [3] is -1.21%. For the same compound, the viability in assay [4] was 97.1%; in assay [5], 105%. The inhibition in assay [6] is -0.03%. The RAM network inhibition in assay [7] is 2.78%.

In the case of `Cc1cc(C)n(C(=O)CCCC(=O)n2nc(C)cc2C)n1`, the growth inhibition in assay [1] was -10.5%; in assay [2] it was -10.9%. Besides, the viability increase in assay [3] is -1.19%. In addition, the viability in assay [4] is 105%; in assay [5], 97.4%. Besides, the inhibition in assay [6] is 1.19%. Besides, in assay [7], the RAM network inhibition is 2.92%.

Regarding `CSC1=NCCN1C(=O)c1cccs1`, the growth inhibition in assay [1] was -2.12%; in assay [2], 11.1%. Moreover, in assay [3], the viability increase was 0.08%. The viability in assay [4] is 99%; in assay [5] it was 99.3%. For the same compound, in assay [6], the inhibition was 1.11%. Also, the RAM network inhibition in assay [7] was 1.55%.

As for `O=C(COc1ccccc1)Nc1nnc(-c2ccccc2)o1`, the growth inhibition is -5.84% in assay [1] and 4.22% in assay [2]. In assay [3], the viability increase is 0.2%. The figures for the viability in assay [4] and in assay [5] were 104% and 94.1%, respectively. Also, the inhibition in assay [6] was 1.29%. Also, the RAM network inhibition in assay [7] is -1.25%.

Consider `O=C(c1ccc(F)cc1)c1cn[nH]c1-c1ccccc1O`, for which the growth inhibition is -15.3% in assay [1] and -15.9% in assay [2]. Also, the viability increase in assay [3] is -1.5%. Also, the viability in assay [4] was 99.5%; in assay [5], 94.9%. Also, in assay [6], the inhibition is 2.42%. The RAM network inhibition in assay [7] is 4.4%.

For the compound `Cn1c(Cn2c(=O)sc3ccccc32)nnc1SCC(=O)Nc1ccccc1F`, the growth inhibition in assay [1] was -5.34%; in assay [2], -10%. Moreover, the viability increase in assay [3] is -1.11%. For the same compound, the figures for the viability in assay [4] and in assay [5] were 104% and 99.4%, respectively. The inhibition in assay [6] is 1.62%. The RAM network inhibition in assay [7] was 9.24%.

As for `Cc1ccccc1NC(=O)CSC(N)=O`, the values for the growth inhibition in assay [1] and in assay [2] were -1.39% and 14.1%, respectively. In addition, the viability increase in assay [3] is -4.63%. The values for the viability in assay [4] and in assay [5] were 89.4% and 91%, respectively. In addition, the inhibition in assay [6] is 0.48%. Further, the RAM network inhibition in assay [7] is 8.45%.

As for `O=C(NCc1ccco1)C1c2ccccc2Oc2ccccc21`, the results for the growth inhibition in assay [1] and in assay [2] were -6.75% and 6.04%, respectively. Also, the viability increase in assay [3] was -5.24%. In addition, the viability in assay [4] was 83.8%; in assay [5], 88.4%. The inhibition in assay [6] was 0.12%. Besides, in assay [7], the RAM network inhibition was 3.94%.

For the compound `O=C(NCCc1ccc(S(=O)(=O)N2CCCC2)cc1)c1cccs1`, the growth inhibition in assay [1] was 2.67%; in assay [2], 7.14%. Also, the viability increase in assay [3] is -1.73%. Further, the viability in assay [4] was 93.4%; in assay [5], 90.2%. Further, the inhibition in assay [6] is 0.545%. Further, the RAM network inhibition in assay [7] is 6.32%.

Consider `CCCOC(=O)c1cccc(NC(=O)C(C)(C)C)c1`, for which the growth inhibition in assay [1] is -17.4%; in assay [2], -14.3%. The viability increase in assay [3] is 0.9%. In addition, the viability in assay [4] was 98.7%; in assay [5] it was 98.8%. In assay [6], the inhibition is -0.725%. Moreover, the RAM network inhibition in assay [7] was 1.87%.

As to `CC(=O)c1ccc(-n2nncc2C)cc1`, the growth inhibition in assay [1] was -4.02%; in assay [2], -11.6%. For the same compound, the viability increase in assay [3] is -3.63%. Also, the viability is 108% in assay [4] and 95.6% in assay [5]. The inhibition in assay [6] is 0.965%. In addition, the RAM network inhibition in assay [7] is 2.75%.

With `CC1CCN(c2nnc(N3CCC(C)CC3)c3ccccc23)CC1`, the values for the growth inhibition in assay [1] and in assay [2] were -19.1% and -14.8%, respectively. The viability increase in assay [3] is -3.17%. Also, the viability was 84% in assay [4] and 81.8% in assay [5]. Further, the inhibition in assay [6] was 1.98%. Besides, the RAM network inhibition in assay [7] was 4.58%.

On to `Cn1c2ccccc2c2c(C(=O)O)cn(C3CCCC3)c(=O)c21`, for which the growth inhibition in assay [1] is 3.4%; in assay [2], 1.83%. In addition, the viability increase in assay [3] was -3.21%. The viability in assay [4] is 91.4%; in assay [5], 91.7%. In addition, the inhibition in assay [6] is 1.46%. Also, in assay [7], the RAM network inhibition is 4.9%.

On to `CCCNC(=O)CS(=O)Cc1nc(-c2ccc(OC)cc2)oc1C` (stereo not drawn), for which the growth inhibition is -5.5% in assay [1] and 19.6% in assay [2]. Besides, in assay [3], the viability increase was -2.12%. Besides, the viability was 97.2% in assay [4] and 93.9% in assay [5]. The inhibition in assay [6] was 1.62%. Moreover, the RAM network inhibition in assay [7] is 3.43%.

Take `c1ccc(Cc2nnc3sc(-c4ccc5c(c4)OCCO5)nn23)cc1`: the growth inhibition in assay [1] is 4.51%; in assay [2] it was 55.8% (active). For the same compound, the viability increase in assay [3] was 0.47%. Further, the viability in assay [4] was 105%; in assay [5] it was 93.5%. In assay [6], the inhibition was 1.33%. Also, the RAM network inhibition in assay [7] is 12.8%.

In the case of `CCOC(=O)c1[nH]c(C)c(C(=O)NCCN2CCOCC2)c1C`, the growth inhibition in assay [1] is -3.9%; in assay [2], -8.41%. In addition, the viability increase in assay [3] was -1.39%. Moreover, the viability in assay [4] was 103%; in assay [5] it was 97.7%. In addition, in assay [6], the inhibition is 0.85%. The RAM network inhibition in assay [7] was -0.87%.

Take `Cc1onc(-c2ccccc2)c1C(=O)N1CCN(C/C=C/c2ccccc2)CC1`: the growth inhibition in assay [1] was -2.69%; in assay [2] it was 5.24%. In addition, the viability increase in assay [3] was -5.02%. Moreover, the figures for the viability in assay [4] and in assay [5] were 78.9% and 75.6%, respectively. Moreover, the inhibition in assay [6] is 2.72%. For the same compound, in assay [7], the RAM network inhibition is 3.92%.

With `O=C(NCCCN1CCc2ccccc2C1)C1CCN(c2nnc(-n3cccc3)s2)CC1`, the growth inhibition is 2.54% in assay [1] and -1.29% in assay [2]. Moreover, the viability increase in assay [3] is -3.55%. The viability is 82.2% in assay [4] and 79.4% in assay [5]. Further, the inhibition in assay [6] was 2.08%. The RAM network inhibition in assay [7] is 5.45%.

For `O=C(C1CCN(S(=O)(=O)c2cccc3cccnc23)CC1)N1CCCC1`, the values for the growth inhibition in assay [1] and in assay [2] were 11.8% and 7.97%, respectively. Also, in assay [3], the viability increase is -3.23%. For the same compound, the viability in assay [4] is 97%; in assay [5] it was 87.9%. For the same compound, in assay [6], the inhibition is 1.52%. Besides, the RAM network inhibition in assay [7] is 0.06%.

(Values after PubChem BioAssay.)
